Laboratory results as given in PMC12257511 (Journal of the American Chemical Society, 2025).
Where a SMILES comes first, the peptide text is derived from it. Bridges are numbered along the chain shown (N, C = ends).

Key:
[1] = biological target: T1, αSyn (Homo sapiens, UniProt P37840); experiment: Phase separation assay of αSyn with peptides; type: biochemical
Procedure, shortened: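 αSyn monomer dissolved in 10 mM NaOH to neutral pH, filtered, stored at −80 °C as a 400 μM stock. Mixed with 10% PEG in buffer pH 7.5 (DIC series: 20 mM sodium phosphate) and test compound from DMSO stock, 1% DMSO final. αSyn 100 μM unless stated (20–200 μM range); peptide 10–1,000 μM. Incubated 30 min at 4 °C. DIC at room temperature; turbidity at 600 nm, 1 mm cell, Peltier-controlled.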

[2] = test system: αSyn1–103; experiment: Phase separation assay with C-terminally truncated αSyn; type: biochemical, human; settings: 400 μM peptide, DIC images
[3] = biological target: T1, αSyn; experiment: ThT/ANS fluorescence assay of spontaneous αSyn aggregation; type: biochemical
Procedure, shortened: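 αSyn monomer diluted in 10× PBS with 20 μM ThT and 50 μM ANS (from 1 mM stock) and test compound at 0.1–10 mol equiv, prepared on ice. Plate held at 37 °C, cycling 3 min shaking/27 min quiescence. Bottom read: ThT ex 440 nm, ANS ex 380 nm, em 480 nm; three repeats per sample. […].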

[4] = Self-assembly and solubility of the peptide itself; type: physicochemical; settings: microscopy and turbidity measurements, absence of αSyn
Procedure, shortened: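 Test compound alone, without αSyn, added from DMSO stock to 10% PEG buffer at 1% DMSO final, over a range of concentrations. Incubated 30 min at 4 °C. Turbidity read at 600 nm in a 1 mm cell; supernatant fluorescence also measured.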

Structure (SMILES): C[C@@H](O)[C@H](NC(=O)[C@H](CCCNC(=N)N)NC(=O)[C@H](Cc1c[nH]c2ccccc12)NC(=O)[C@H](Cc1c[nH]c2ccccc12)NC(=O)[C@H](CCCNC(=N)N)NC(=O)[C@@H]1CCCN1C(=O)[C@H](CCCCN)NC(=O)[C@@H]1CSCC(=O)N[C@@H](Cc2ccc(O)cc2)C(=O)N[C@@H](CCC(N)=O)C(=O)N[C@@H](CCCNC(=N)N)C(=O)N[C@@H](Cc2c[nH]c3ccccc23)C(=O)N1)C(=O)N[C@@H](CS)C(=O)N[C@@H](Cc1ccc(O)cc1)C(=O)N[C@@H](Cc1c[nH]c2ccccc12)C(=O)N[C@@H](CS)C(=O)NCC(=O)N[C@@H](CCCCN)C(=O)N[C@@H](CCCCN)C(=O)N[C@@H](CCCCN)C(N)=O [FL2] ({CH2CO}-YQRWCKPRWWRTCYWCGKKK-NH2; thioether N-5)
- Temperature-dependent turbidity of the condensates ([1]; PBS buffer, 400 μM FL2 or 1 mM FD1): dissociated to a dispersed monomeric state as the temperature increased
- Concentration dependence of droplet formation ([1]; peptide 10–1,000 μM, 100 μM αSyn, 30 min at 4 °C, turbidity at 600 nm and fluorescence of the dilute phase): concentration-dependent increase in droplet formation
- LLPS efficiency with αSyn1–103 (class label in DIC image) [2]: formed aggregates rather than liquid droplets
- ANS fluorescence in the droplets ([3]; 400 μM FL2, 3 h incubation at 37 °C, fluorescence images): increase in ANS fluorescence intensity in the droplets
- Effect on spontaneous αSyn fibril formation, condition ii ([3]; 10% PEG in PBS, 0.1 to 10 mol equiv peptide, ThT, 37 °C, three repeats): a reduction in both ThT fluorescence intensity and lag time
- Maximum ThT and ANS intensity at high peptide concentrations ([3]; conditions ii and iii): decrease of magnitude of ThT signal and increase of ANS intensity
- Effect on spontaneous αSyn fibril formation, condition i ([3]; no PEG, PBS buffer, 0.1 to 10 mol equiv peptide, ThT, 37 °C, three repeats): no acceleration of the fibril formation of αSyn but rather expanded the lag time
- Self-assembly of the peptide itself [4]: tends to undergo self-assembly and/or LLPS at high concentrations
